In the library only some 2.5% were active in any assay of this set; here they are far more common.
TRPC4 agonist: TRPC4 (mouse) channel activation. B-score at 10 µM. HEK293 TRPC4beta/mu-opioid, Fluo4 calcium fluorescence; stronger effect = higher value. AID 2237. Q9QUQ5. 310,000 compounds, 0.49% hits;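 active means B-score above 5 SD of library B-scores, and initial fluorescence ratio not above library mean plus 5 SD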;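 further: positive B-score marks a calcium rise read as TRPC4 activation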
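Material: TRPC4beta and mu-opioid receptor HEK293 stable cells | Incubation: 45 min room-temperature Fluo4 loading, 110 s read | Detection: Kinetic Fluo4 calcium fluorescence | Measure: Integrated baseline-normalised fluorescence ratio, converted to per-well B score | Benchmarks: Low control buffer alone, high control maximal DAMGO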
Platelet DG rel: platelet dense granule release activity; human platelet-rich plasma, SFLLRN dense granule ATP release, luminescence; inhibition, %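 (compounds screened at 7.5 µM in platelet-rich plasma)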; 300,000 compounds, 0.22% hits;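 active means mean replicate score, as percent of positive control, at or above 50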
TRPC4 PAM: TRPC4 (mouse) allosteric potentiation; Q9QUQ5; HEK293 TRPC4beta/mu-opioid, DAMGO EC20, Fluo-4 Ca2+ flux; stronger effect = higher value; B-score at 10 µM; 310,000 compounds, 0.42% hits;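 active means B-score of calcium response area above 5 SD of library B-scores, with initial fluorescence ratio within 5 SD of library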;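 further: B-score of integrated fluorescence ratio over time as area under calcium response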
TRPC4 inh: inhibitors of mouse TRPC4 channel. Q9QUQ5. HEK293 TRPC4beta/mu-opioid, DAMGO-evoked Fluo4 calcium flux; stronger effect = lower value. B-score at 10 µM. 300,000 compounds, 0.39% hits. AID 2247;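 active means B-score over 3 SD under the library average, no early fluorescence shift, positive overall ratio signal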
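System: stable TRPC4beta/mu-opioid receptor HEK293 cells; Dosing: single-point compound dosing; Measured by: Fluo4 Ca2+ flux fluorescence; Read-out basis: per-well B score of integrated baseline-normalized Fluo4 ratio.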
TRPC6 inh: inhibitors of mouse TRPC6 channel; Q61143; 310,000 compounds, 1.1% hits; AID 2553; B-score at 10 µM; HEK293-TRPC6, membrane potential dye, ACh-evoked depolarization; stronger effect = lower value;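 active means B-score under library mean minus 3 SD, initial fluorescence not abnormally high, positive integrated signal ratio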;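 further: B-score derived from integrated fluorescence ratio over the kinetic read; more negative B-score means stronger inhibition of depolarization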
Target sequence (Q61143 whole entry, looked up): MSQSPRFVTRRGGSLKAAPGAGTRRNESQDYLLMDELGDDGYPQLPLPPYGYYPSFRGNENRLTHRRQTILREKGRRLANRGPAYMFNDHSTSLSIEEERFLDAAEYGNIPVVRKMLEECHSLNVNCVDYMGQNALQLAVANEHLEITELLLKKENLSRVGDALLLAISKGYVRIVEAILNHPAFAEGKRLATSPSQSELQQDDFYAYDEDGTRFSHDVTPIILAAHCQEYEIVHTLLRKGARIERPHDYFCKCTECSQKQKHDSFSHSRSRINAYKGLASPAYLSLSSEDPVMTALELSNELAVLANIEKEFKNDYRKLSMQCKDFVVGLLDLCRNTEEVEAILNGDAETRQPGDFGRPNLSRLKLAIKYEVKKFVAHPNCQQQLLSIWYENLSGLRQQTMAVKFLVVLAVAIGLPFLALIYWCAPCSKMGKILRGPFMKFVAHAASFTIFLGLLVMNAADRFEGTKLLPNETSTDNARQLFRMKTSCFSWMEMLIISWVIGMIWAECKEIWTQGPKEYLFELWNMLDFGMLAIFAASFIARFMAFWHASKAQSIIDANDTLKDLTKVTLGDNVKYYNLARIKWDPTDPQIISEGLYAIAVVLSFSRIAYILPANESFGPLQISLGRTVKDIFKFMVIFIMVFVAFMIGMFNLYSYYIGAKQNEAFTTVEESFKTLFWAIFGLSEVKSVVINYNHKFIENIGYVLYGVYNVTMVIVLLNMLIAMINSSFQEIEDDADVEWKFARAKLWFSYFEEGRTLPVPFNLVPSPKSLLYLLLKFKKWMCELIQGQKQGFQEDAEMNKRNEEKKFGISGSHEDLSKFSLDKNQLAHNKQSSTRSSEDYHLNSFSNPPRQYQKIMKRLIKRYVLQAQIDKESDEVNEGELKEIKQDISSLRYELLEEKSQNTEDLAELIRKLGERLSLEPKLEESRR
TRPC6 activator: activates the mouse TRPC6 cation channel. HEK293-TRPC6 membrane potential dye fluorescence; stronger effect = higher value. B-score at 10 µM. 310,000 compounds, 0.13% hits;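 active means B-score of the integrated fluorescence ratio above library mean plus 3 SD, and starting fluorescence ratio within library mean plus 5 SD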;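 further: higher score means more depolarization so channel activation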
TRPC4 sel inh 2: mouse TRPC4 off-target activity of TRPC6 inhibitors, second screen; shares compounds with TRPC6 inh; HEK293 TRPC4/MOR, membrane potential dye fluorescence; channel activated by saturating DAMGO dose; inhibition, % at 10 µM; 920 compounds, 42% hits;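 active means compounds whose fluorescence signal differed from control wells by over 3 SD, either direction, in both duplicate plates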
TRPC4 spec: selectivity of TRPC6 inhibitors: effect on mouse TRPC4 | HEK293 TRPC4/mu-opioid, membrane potential fluorescence | 920 compounds, 61% hits | activity change, negative = inhibition, % at 10 µM | shares compounds with TRPC6 inh | AID 2777;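 active means rise or fall in signal beyond 3 SD of buffer-only wells in both replicate plates, either sign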;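 further: integrated kinetic ratio of fluorescence range over baseline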
HEK293 MPD ctr 2-1: parental HEK293 nonspecific activity of TRPC6 inhibitors, second screen. parental HEK293 membrane potential dye fluorescence; maximal acetylcholine challenge after compound addition. AID 2779. shares compounds with TRPC6 inh. signal change vs control, % at 10 µM. 920 compounds, 31% hits;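 active means membrane potential signal moving either way by over 3 SD of the maximum-effect control, in both duplicate plates, meaning non-specific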
HEK293 MPD ctr-1: counter-screen for TRPC6 inhibitors: effect in parental HEK293 cells | shares compounds with TRPC6 inh | parental HEK293 membrane potential dye fluorescence | membrane potential signal change, % at 10 µM | 920 compounds, 60% hits | AID 2780;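 active means membrane potential signal shifting up or down by more than 3 SD of buffer-only wells, on both duplicate plates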
HEK293 MPD ctr-2: checks TRPC6 modulator effects in parental HEK293 cells; AID 488924; membrane potential signal change, % at 10 µM; membrane potential dye fluorescence; 2,400 compounds, 51% hits; shares compounds with TRPC6 inh;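 active means membrane potential signal moves up or down beyond 5 SD from buffer-only wells, on both duplicate plates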
HEK293 MPD ctr 2-2: second check of TRPC6 modulator effects in parental HEK293 cells; shares compounds with TRPC6 inh; membrane potential dye fluorescence; after compound, maximal acetylcholine stimulation; inhibition, % at 10 µM; 2,400 compounds, 14% hits;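 active means membrane potential signal drops by more than 5 SD from the mean control signal, in both duplicate plates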;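 further: plate controls were acetylcholine ECmax control wells for no effect and buffer only wells for full effect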
TRPC4 ctr mod: selectivity of TRPC6 modulators against mouse TRPC4; shares compounds with TRPC6 inh; 2,400 compounds, 69% hits; percent change from control (negative = decrease, positive = increase), % at 10 µM; HEK293 TRPC4/mu-opioid, membrane potential fluorescence;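 active means membrane potential signal moved up or down beyond 5 SD of buffer control wells, in both duplicate plates, actives on both sides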;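 further: plate controls were assay buffer wells for no effect and DAMGO maximal-effect wells for full effect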
TRPC4/MOR inh 2: second selectivity test of TRPC6 modulators against mouse TRPC4; shares compounds with TRPC6 inh; inhibition, % at 10 µM; AID 488928; 2,400 compounds, 55% hits; HEK293 TRPC4/mu-opioid, membrane potential dye fluorescence; stimulated with maximal-effect DAMGO;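 active means drop in membrane potential signal beyond 5 SD of the control wells in both duplicate plates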;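 further: TRPC4 counter screen for TRPC6 hits run under conditions tuned for TRPC6 not TRPC4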
TRPC6 block conf: confirmation of mouse TRPC6 inhibitors; shares compounds with TRPC6 inh; HEK293-TRPC6, membrane potential dye, ACh-evoked depolarization; inhibition, % at 10 µM; 3,300 compounds, 43% hits; AID 488960;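 active means fluorescence ratio falls more than 5 SD below the full-stimulation control mean, in both duplicate runs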;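 further: integrated fluorescence ratio of peak minus minimum over baseline after agonist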
TRPC6 act conf: confirmation of mouse TRPC6 activators; shares compounds with TRPC6 inh; HEK293-TRPC6 membrane potential dye fluorescence, FDSS; activation, % at 10 µM; 2,800 compounds, 11% hits; AID 488961;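 active means ratio signal rise beyond 5 SD above unstimulated control wells' mean, seen in both duplicate runs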;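 further: plate controls were buffer EC0 wells for no effect and acetylcholine ECmax response for full effect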
The depositor's hits bear a star; i = inactive; x = no result shown.

SMILES	TRPC4 agonist	Platelet DG rel	TRPC4 PAM	TRPC4 inh	TRPC6 inh	TRPC6 activator	HEK293 MPD ctr-2	HEK293 MPD ctr 2-2	TRPC4 ctr mod	TRPC4/MOR inh 2	TRPC6 block conf	TRPC6 act conf	others
CC(C)(C)C(=O)Cn1c(=N)n(Cc2ccccc2Cl)c2ccccc21	i	2	i	i	-5.5*	i	164%*	i	22%*	77%*	48%*	x
COC(=O)c1cc(NS(=O)(=O)c2ccc(C(C)C)cc2)ccc1N1CCOCC1	i	14	i	i	i	i	x	x	x	x	x	x
CN1C(C(=O)NCc2ccccc2)CC2Cn3c(nc4cc5ccccc5cc43)C21 (stereo unspecified)	i	-6	i	i	i	i	x	x	x	x	x	x
C#CC[N+](C)(C)CCCCCCCCCCCC	i	-9	i	i	-5.1*	i	i	i	19%*	45%*	60%*	x
C#CCOCCOCCOCCNc1nc(N2CCN(C(=O)C([C@@H](C)CC)n3cc(C(N)COC(=O)C(F)(F)F)nn3)CC2)nc(N2CCN(C(=O)[C@H](CCCCN)n3cc(C(N)[C@H](C)CC)nn3)CC2)n1 (stereo partly specified)	i	3	i	i	i	i	x	x	x	x	x	x
CCOC(=O)C1=NN(C(=O)c2ccc(C)cc2)C(O)(c2ccc(Cl)cc2)C1 (stereo unspecified)	90*	-1	i	i	-8*	18*	281%*	i	70%*	i	i	180%*
COC(=O)C1=NN(C(=O)c2ccc(Cl)cc2)C(O)(c2ccccc2)C1 (stereo unspecified)	59*	-3	i	i	i	16*	321%*	i	73%*	i	x	190%*
O=C(NC(=S)NC1CCCCC1)c1ccc(F)cc1	i	3	i	i	i	i	x	x	x	x	x	x
COc1ccccc1NC(=O)c1ccc(S(=O)(=O)N2CCCC(C)C2)cc1 (stereo unspecified)	i	4	i	i	i	i	x	x	x	x	x	x
CCC(=O)c1ccc(OCC(=O)OCC(=O)c2cc(C)n(C)c2C)cc1	i	14	i	i	i	i	x	x	x	x	x	x
CN(C)S(=O)(=O)c1cccc(C(=O)NCC(=O)NC2CCN(Cc3ccccc3)CC2)c1	i	-3	i	i	i	i	x	x	x	x	x	x
CN(C)CC/C=C1/c2ccccc2Sc2ccc(Cl)cc21	i	12	i	i	-5.3*	i	i	i	9.0%*	54%*	48%*	i
COc1ccc(CCNC(=O)c2ccc3c(c2)OCCO3)cc1	i	8	i	i	i	i	x	x	x	x	x	x
O=C(CCC(=O)Nc1nnc(C2CCCCC2)s1)NCc1ccc(F)cc1	i	11	i	i	i	i	x	x	x	x	x	x
Cc1ccc(SCc2cc(=O)n3ccsc3n2)c(C)c1	i	7	i	i	i	i	x	x	x	x	x	x
Cc1cc(C)c2nc(N3CCC(C(=O)NCCCN4CCCCC4)CC3)sc2c1	i	-1	i	i	-8.8*	i	x	x	x	x	52%*	i	TRPC4 sel inh 2=74%*;TRPC4 spec=2.6%*;HEK293 MPD ctr 2-1=i;HEK293 MPD ctr-1=2.9%*
Cc1ccc(-c2c[n+](Cc3cccc(Cl)c3)c3n2CCC3)cc1	i	12	i	-6*	-5.1*	i	-147%*	i	-24%*	84%*	i	i
CCOc1cccc2sc(N(CCCN(C)C)C(=O)c3ccc(S(=O)(=O)N(C)c4ccccc4)cc3)nc12	i	-3	i	i	-6.6*	i	i	i	i	71%*	i	i
CCOC(=O)N1CCN(S(=O)(=O)c2ccc(OCC)c(C)c2)CC1	i	x	i	i	-9.9*	12*	i	i	18%*	i	74%*	128%*
Cc1ccc2nc3c(cc(C(=O)NC4CCCCC4)c(=N)n3C3CCCCC3)c(=O)n2c1	i	10	i	i	-7.8*	i	-132%*	i	-31%*	43%*	36%*	i
Nc1nonc1C(=O)NCCNCc1ccccc1OCc1ccc(F)cc1	i	1	i	i	-6.3*	i	141%*	i	12%*	86%*	46%*	x
COc1cccc(NC(=O)c2ccccc2Oc2ccccc2)c1	i	-2	i	i	-5.3*	i	i	i	14%*	i	i	i
O=C(Nc1ccc(F)cc1)N1CCc2ccccc2C1	i	-5	i	i	i	i	x	x	x	x	x	x
CC(C)=CCCC(C)CN1CCC(n2nccc2NC(=O)c2cccnc2)CC1 (stereo unspecified)	i	8	i	i	i	i	x	x	x	x	x	x
Cc1cccc(NS(=O)(=O)c2cccc(C(=O)N3CCN(S(=O)(=O)c4ccccc4)CC3)c2)c1	i	4	i	i	-13*	13*	i	i	i	i	110%*	132%*
O=C(NCC1CCCO1)[C@@H]1CSC2c3ccccc3C(=O)N21 (stereo partly specified)	i	4	i	i	-5.4*	i	i	i	i	i	i	i

Source: PubChem (several laboratories)
